{"source": "paper PMC4201501", "about": "(Journal of chromatography. B, Analytical technologies in …, 2014)", "key": {"[1]": {"assay": "Stability of stock solutions at room temperature", "format": "physicochemical", "conditions": "stock solution in acetonitrile, room temperature (25°C), at least 24 h", "outline": "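Primary stock solutions (10 mM in acetonitrile) of test compound and internal standard were held at room temperature (25°C) for 6, 12 and 24 h before analysis.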"}, "[2]": {"assay": "Stability of SP-141 in mouse plasma", "format": "in vitro ADME", "conditions": "for percentage of intact compound remaining after three freeze-thaw cycles: three freeze-thaw cycles (-20°C/room temperature)"}, "[3]": {"assay": "Autosampler stability of extracted plasma samples", "format": "physicochemical, mouse", "conditions": "extracted plasma sample, 4°C, 36 h", "outline": "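Extracted mouse-plasma QC samples (1.94, 81.0, 129.6 ng/mL; IS 16.2 ng/mL) were prepared by n-hexane–dichloromethane–2-propanol (20:10:1) extraction, dried under nitrogen at 40°C, and reconstituted in ACN–water 50:50. They were injected immediately (time 0), then re-injected after 36 h at 4°C in the autosampler. Quantitation was by C18 gradient LC–positive ESI MRM, as percentage of intact compound versus time 0.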"}, "[4]": {"format": "in vivo, CD-1 mice", "conditions": "CD-1, mouse, plasma, 40 mg/kg"}, "MDM2 protein": {"tested_on": "MDM2 protein", "conditions": "cited from earlier work"}, "[5]": {"tested_on": "human breast and pancreatic cancers", "conditions": "cited from earlier work"}}, "note": "Where two headings read alike, the source gives them in different places.", "data": [{"smiles": "COc1ccc2c(c1)[nH]c1c(-c3ccc4ccccc4c3)nccc12", "note": "[SP-157, 7-methoxy-1-(naphthalen-2-yl)-9H-pyrido[3,4-b]indole, reference compound]", "values": [{"measurement": "stability of stock solution", "setting": "[1]", "value": "stable"}]}, {"smiles": "COc1ccc2[nH]c3c(-c4cccc5ccccc45)nccc3c2c1", "note": "[SP-141, 6-methoxy-1-(naphthalen-1-yl)-9H-pyrido[3,4-b]indole]", "values": [{"measurement": "percentage of intact compound remaining after three freeze-thaw cycles", "setting": "[2]; 1.94 ng/mL", "value": "96.4% ± 0.6%"}, {"measurement": "percentage of intact compound remaining after three freeze-thaw cycles", "setting": "[2]; 81.0 ng/mL", "value": "96.2% ± 2.4%"}, {"measurement": "percentage of intact compound remaining after three freeze-thaw cycles", "setting": "[2]; 129.6 ng/mL", "value": "99.3% ± 2.5%"}, {"measurement": "compound remained intact after 24-h storage", "setting": "[2]; 4°C, 24 h, all QC concentrations", "value": "more than 95.3%"}, {"measurement": "stability in plasma at room temperature", "setting": "[2]; 25°C, up to 24 h, prior to extraction", "value": "relatively stable"}, {"measurement": "compound remaining after 24-h incubation", "setting": "[2]; 37°C, 24 h, all QC concentrations", "value": "more than 83.0%"}, {"measurement": "intact drug remained after storage for 4 weeks", "setting": "[2]; −80°C, 4 weeks, all concentrations tested", "value": "more than 92.2%"}, {"measurement": "stability of stock solution", "setting": "[1]", "value": "stable"}, {"measurement": "percentage of intact compound in the autosampler", "setting": "[3]; 1.94 ng/mL", "value": "96.3% ± 2.7%"}, {"measurement": "percentage of intact compound in the autosampler", "setting": "[3]; 81.0 ng/mL", "value": "98.5% ± 3.1%"}, {"measurement": "percentage of intact compound in the autosampler", "setting": "[3]; 129.6 ng/mL", "value": "96.8% ± 0.6%"}, {"measurement": "AUC(0-inf)", "setting": "[4]; ip", "value": 13200, "unit": "ng·h/mL"}, {"measurement": "AUC(0-t)", "setting": "[4]; ip", "value": 12600, "unit": "ng·h/mL"}, {"measurement": "Cmax", "setting": "[4]; ip", "value": 4420, "unit": "ng/mL"}, {"measurement": "Tmax", "setting": "[4]; ip", "value": 10, "unit": "min"}, {"measurement": "concentration at 10 min", "setting": "[4]; ip", "value": 4420, "unit": "ng/mL"}, {"measurement": "concentration at 24 h", "setting": "[4]; ip", "value": "< 150", "unit": "ng/mL"}, {"measurement": "half-life", "setting": "[4]; ip", "value": 107, "unit": "min"}, {"measurement": "AUC(0-inf)", "setting": "[4]; iv", "value": 8540, "unit": "ng·h/mL"}, {"measurement": "AUC(0-t)", "setting": "[4]; iv", "value": 8340, "unit": "ng·h/mL"}, {"measurement": "Cmax", "setting": "[4]; iv", "value": 5530, "unit": "ng/mL"}, {"measurement": "concentration at 5 min", "setting": "[4]; iv", "value": 5530, "unit": "ng/mL"}, {"measurement": "concentration at 24 h", "setting": "[4]; iv", "value": "< 20", "unit": "ng/mL"}, {"measurement": "half-life", "setting": "[4]; iv", "value": 58.8, "unit": "min"}, {"measurement": "binding to the MDM2 protein", "setting": "MDM2 protein", "value": "directly binds"}, {"measurement": "potency against human breast and pancreatic cancers", "setting": "[5]", "value": "high potency"}, {"measurement": "toxicity at doses leading to tumor regression", "setting": "[5]", "value": "without any observable toxicity"}]}]}
